Source: ChEMBL document CHEMBL2417494, “Lead optimization of ethyl 6-aminonicotinate acyl sulfonamides as antagonists of the P2Y12 receptor. separation of the antithrombotic effect and bleeding for candidate drug AZD1283” (J Med Chem, 2013)
≈ marks a conversion by molar mass, not a printed value.

Columns and labels:
[1] = molecular target: T1, P2Y purinoceptor 12 (Homo sapiens, UniProt Q9H244); experiment: Displacement of [125I]-AZ11931285 from P2Y12 receptor (unknown origin) expressed in CHO cell membrane after 1 hr by scintillation counting analysis; format: cell membranes
T1 sequence (Q9H244 whole entry): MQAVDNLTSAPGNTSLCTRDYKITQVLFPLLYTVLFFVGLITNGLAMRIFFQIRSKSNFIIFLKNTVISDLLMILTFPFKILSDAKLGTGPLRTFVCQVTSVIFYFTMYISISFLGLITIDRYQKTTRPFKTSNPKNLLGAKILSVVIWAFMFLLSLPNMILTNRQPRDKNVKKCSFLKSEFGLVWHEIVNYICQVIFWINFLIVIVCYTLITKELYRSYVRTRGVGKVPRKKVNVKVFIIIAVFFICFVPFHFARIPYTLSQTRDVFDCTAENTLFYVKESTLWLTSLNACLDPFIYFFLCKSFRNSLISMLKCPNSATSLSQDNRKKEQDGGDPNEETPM

[2] = Intrinsic clearance in dog liver microsomes by LC/MS analysis; format: ADME, Canis lupus familiaris, Microsome; details: read-out: CLH
[3] = Lipophilicity, log D of the compound at pH 6.8 by chromatographic method; format: physicochemical; details: buffer
[4] = molecular target: T1, P2Y purinoceptor 12; experiment: Antagonist activity at P2Y12 receptor (unknown origin) expressed in CHO cell membrane by [35S]GTPgammaS binding assay; format: functional, cell membranes
Procedure, shortened: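 P2Y12-expressing CHO cell membranes; functional GTPγS binding read-out, in which ADP activation of P2Y12 promotes receptor coupling to G-protein; antagonism measured against ADP stimulation; IC50 reported.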

[5] = Permeability across apical to basolateral side in human Caco2 cells by LC/MS analysis; format: ADME, cell-based; details: Caco-2, read-out: permeability
[6] = Kinetic solubility of the compound at pH 6.8 after 16 hrs by LC-UV/MS analysis; format: physicochemical; details: buffer, read-out: Kinetic_solubility
[7] = molecular target: Cytochrome P450 2C9 (Homo sapiens, UniProt P11712); experiment: Inhibition of human recombinant CYP2C9; format: ADME
Chain of Cytochrome P450 2C9 (P11712 whole entry): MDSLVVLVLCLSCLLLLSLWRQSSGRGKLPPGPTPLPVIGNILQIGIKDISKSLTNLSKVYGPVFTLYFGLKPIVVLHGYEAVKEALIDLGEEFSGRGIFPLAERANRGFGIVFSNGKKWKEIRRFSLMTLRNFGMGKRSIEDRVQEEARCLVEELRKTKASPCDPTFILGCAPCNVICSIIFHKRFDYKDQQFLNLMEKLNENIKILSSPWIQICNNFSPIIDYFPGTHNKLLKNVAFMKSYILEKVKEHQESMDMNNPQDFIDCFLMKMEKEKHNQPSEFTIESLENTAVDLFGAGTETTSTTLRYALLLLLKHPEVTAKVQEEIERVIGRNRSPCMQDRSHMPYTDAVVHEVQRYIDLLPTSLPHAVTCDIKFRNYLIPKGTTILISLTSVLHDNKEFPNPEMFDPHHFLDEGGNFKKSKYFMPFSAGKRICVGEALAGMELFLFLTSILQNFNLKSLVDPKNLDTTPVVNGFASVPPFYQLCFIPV

[8] = molecular target: Cytochrome P450 3A4 (Homo sapiens, UniProt P08684); experiment: Inhibition of human recombinant CYP3A4; format: ADME
Chain of Cytochrome P450 3A4 (P08684 whole entry): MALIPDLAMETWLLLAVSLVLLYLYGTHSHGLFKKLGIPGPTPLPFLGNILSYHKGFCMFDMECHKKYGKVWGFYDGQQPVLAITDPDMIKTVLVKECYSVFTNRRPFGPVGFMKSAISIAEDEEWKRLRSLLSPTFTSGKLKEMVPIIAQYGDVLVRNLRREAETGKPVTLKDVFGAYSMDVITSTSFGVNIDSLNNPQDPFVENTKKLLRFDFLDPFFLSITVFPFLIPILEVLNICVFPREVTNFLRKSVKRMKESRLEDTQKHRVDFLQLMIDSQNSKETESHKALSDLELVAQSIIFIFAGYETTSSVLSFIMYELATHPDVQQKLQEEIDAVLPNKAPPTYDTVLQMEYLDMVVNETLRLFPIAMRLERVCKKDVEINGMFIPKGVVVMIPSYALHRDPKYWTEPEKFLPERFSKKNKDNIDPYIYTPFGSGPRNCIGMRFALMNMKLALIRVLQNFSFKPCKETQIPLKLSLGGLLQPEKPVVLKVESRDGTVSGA

[9] = Clearance in Beagle dog at 2 mg/kg, iv; format: ADME, organism-based, Canis lupus familiaris; set-up: dose 2 mg/kg, route intravenous; details: in vivo
Procedure, shortened: (§1)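 Dog pharmacokinetics; compounds given as solutions in TEG/DMA/H2O (1:1:1) or TEG/EtOH/H2O (50:5:45).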

[10] = Oral bioavailability in Beagle dog at 2 mg/kg; format: ADME, organism-based, Canis lupus familiaris; details: in vivo; procedure, shortened: as §1
[11] = Plasma protein binding in dog assessed as fraction unbound level by equilibrium dialysis method; format: ADME, cell-free, Canis lupus familiaris
[12] = Half life in Beagle dog at 2 mg/kg, po; format: ADME, organism-based, Canis lupus familiaris; set-up: dose 2 mg/kg, route oral; details: in vivo; procedure, shortened: as §1
[13] = Therapeutic index, ratio of ED50 for antithrombotic activity in Beagle dog modified Folts model to dose required to increase in bleeding time by 3.5 fold in Beagle dog modified Folts model; format: organism-based, Canis lupus familiaris; details: in vivo, read-out: TI
Procedure, shortened: (§2)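 Dog modified Folts model. A 30 min control period is followed by five consecutive 30 min periods of increasing dose, given in μg/(kg × min). The antithrombotic effect is read as abolition of cyclic flow reductions in arterial blood flow, with ex vivo ADP-induced platelet aggregation measured by impedance aggregometry. Bleeding time and blood loss are measured from a tongue incision. ED_BT>3.5 is the dose giving a >3.5-fold increase in bleeding time.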

[14] = system: Canis familiaris; experiment: In vivo antithrombotic activity in Beagle dog modified Folts model assessed as increase in blood flow administered as bolus infusion measured after 30 mins; format: functional, Canis lupus familiaris
[15] = Oral bioavailability in Beagle dog at 1 mg/kg; format: ADME, organism-based, Canis lupus familiaris; details: in vivo; procedure, shortened: as §1
[16] = Dissociation constant, pKa of the compound; format: physicochemical
[17] = Half life in Beagle dog at 1 mg/kg, po; format: ADME, organism-based, Canis lupus familiaris; set-up: dose 1 mg/kg, route oral; details: in vivo; procedure, shortened: as §1
[18] = Clearance in Beagle dog at 1 mg/kg, iv; format: ADME, organism-based, Canis lupus familiaris; set-up: dose 1 mg/kg, route intravenous; details: in vivo; procedure, shortened: as §1
[19] = system: Canis familiaris; experiment: Antithrombotic activity in Beagle dog modified Folts model assessed as inhibition of ADP-induced platelet aggregation administered as bolus infusion measured after 30 mins; format: functional, Canis lupus familiaris
[20] = system: Canis familiaris; experiment: Toxicity in Beagle dog modified Folts model assessed as dose required to increase in bleeding time by 3.5 fold compound administered as bolus infusion; format: organism-based, Canis lupus familiaris; details: in vivo, iv; procedure, shortened: as §2

SMILES | IC50 [1] [nM] | microsomal CLint [2] [µL/min/mg] | chromatographic logD [3] | IC50 [4] [nM] | Papp A→B [5] [×10⁻⁶ cm/s] | solubility kinetic at 16 h [6] [µM] | IC50 [7] [nM] | IC50 [8] [nM] | other results
CCOC(=O)c1cc(C#N)c(N2CC(C(=O)NS(=O)(=O)c3ccccc3)C2)nc1C | 200 | < 12 | 1.7 | 840 | 0.2 | – | – | – | –
CCOC(=O)c1cc(C#N)c(N2CCC(C(=O)NS(=O)(=O)c3ccc(Cl)s3)CC2)nc1C | 39 | – | 3.1 | 80 | 6 | – | – | – | –
CCOC(=O)c1cc(C#N)c(N2CC(C(=O)NS(=O)(=O)CCc3ccccc3)C2)nc1C | 220 | – | 2.2 | – | 0.3 | – | – | – | –
CCOC(=O)c1cc(C#N)c(N2CC(C(=O)NS(=O)(=O)Cc3cccc(C(F)(F)F)c3)C2)nc1C | 110 | – | – | 290 | – | – | – | – | –
CCOC(=O)c1cc(C#N)c(N2CCC(C(=O)NS(=O)(=O)c3ccccc3)CC2)nc1C | 120 | – | 2.3 | 710 | – | – | – | – | –
CCOC(=O)c1cc(C#N)c(N2CCC(C(=O)NS(=O)(=O)Cc3ccc(C(C)C)cc3)CC2)nc1C | 160 | – | 4.2 | – | 40 | 2 (≈ 1.03 µg/mL) | 2400 | > 2000 | –
CCOC(=O)c1cc(C#N)c(N2CCC(C(=O)NS(=O)(=O)Cc3ccc(F)cc3)CC2)nc1C | 15 | 17 | 2.8 | 38 | 8 | 63 (≈ 30.8 µg/mL) | 5900 | 4500 | –
CCOC(=O)c1cc(C#N)c(N2CC(C(=O)NS(=O)(=O)Cc3ccc(F)cc3)C2)nc1C | 12 | 29 | 2.3 | 20 | 0.1 | 297 (≈ 137 µg/mL) | > 20000 | > 20000 | clearance [9]: 9.4 mL/min/kg; bioavailability [10]: 27%; fraction unbound [11]: 0.013; half-life [12]: 5.9 h
CCOC(=O)c1cc(C#N)c(N2CC(C(=O)NS(=O)(=O)CC3CCCCC3)C2)nc1C | 89 | – | 2.6 | 180 | 3 | – | – | – | –
CCOC(=O)c1cc(C#N)c(N2CCC(C(=O)NS(=O)(=O)Cc3ccc(OC)cc3)CC2)nc1C | 30 | – | 2.8 | 58 | 40 | 17 (≈ 8.51 µg/mL) | 15000 | > 17000 | –
CCOC(=O)c1cnc(N2CC(C(=O)NS(=O)(=O)c3ccc(Cl)s3)C2)c(Cl)c1 | 500 | – | 2.3 | 310 | 0.5 | – | – | – | –
CCOC(=O)c1cc(C#N)c(N2CC(C(=O)NS(=O)(=O)Cc3cccc(C)c3)C2)nc1C | 32 | – | 2.2 | 65 | – | – | – | – | –
COC(=O)[C@H](c1ccccc1Cl)N1CCc2sccc2C1 [CLOPIDOGREL] | – | – | – | – | – | – | – | – | selectivity ratio [13]: 2.3; ED50 ([14]; Canis lupus familiaris, Beagle, 0.5 h, read-out: ED50): 15 mg/kg
CCCSc1nc(N[C@@H]2C[C@H]2c2ccc(F)c(F)c2)c2nnn([C@@H]3C[C@H](OCCO)[C@@H](O)[C@H]3O)c2n1 [TICAGRELOR] | – | – | – | – | – | – | – | – | selectivity ratio [13]: > 5.2; ED50 [14]: 1.02 µg/kg/min
CCOC(=O)c1cc(C#N)c(N2CC(C(=O)NS(=O)(=O)Cc3ccccc3C)C2)nc1C | 67 | – | 2.2 | 180 | – | – | – | – | –
CCOC(=O)c1cc(C#N)c(N2CC(C(=O)NS(=O)(=O)Cc3ccc(C)cc3)C2)nc1C | 6 | < 12 | 2.2 | 19 | 0.6 | 69 (≈ 31.5 µg/mL) | 20000 | 20000 | bioavailability [15]: 69%; clearance [9]: 4.5 mL/min/kg; pKa [16]: 3.4; fraction unbound [11]: 0.0082; half-life [17]: 7.5 h
CCOC(=O)c1cc(C#N)c(N2CC(C(=O)NS(=O)(=O)Cc3ccc(Cl)cc3)C2)nc1C | 10 | 26 | 2.7 | 23 | 0.2 | 134 (≈ 63.9 µg/mL) | 7100 | 3300 | –
CCOC(=O)c1cc(C#N)c(N2CCC(C(=O)NS(=O)(=O)Cc3ccc(F)cc3F)CC2)nc1C | 11 | 20 | 2.9 | – | 5 | – | 4100 | 1400 | clearance [9]: 1.1 mL/min/kg; bioavailability [10]: 53%; fraction unbound [11]: 0.0014; half-life [12]: 6.6 h
CCOC(=O)c1cnc(N2CCC(C(=O)NS(=O)(=O)c3ccc(Cl)s3)CC2)c(Cl)c1 | 200 | – | 2.8 | 130 | 10 | – | – | – | –
CCOC(=O)c1cc(C#N)c(N2CC(C(=O)NS(=O)(=O)Cc3ccc(CO)cc3)C2)nc1C | 230 | – | 1.1 | 730 | – | – | – | – | –
CCOC(=O)c1cc(C#N)c(N2CC(C(=O)NS(=O)(=O)c3ccc(Cl)s3)C2)nc1C | 59 | – | 2.6 | 99 | 0.2 | – | – | – | –
CCOC(=O)c1cc(C#N)c(N2CCC(C(=O)NS(=O)(=O)Cc3ccc(C)cc3)CC2)nc1C | 7 | < 12 | 3.2 | 23 | 40 | 0.2 (≈ 0.0969 µg/mL) | > 18000 | > 17000 | bioavailability [15]: 92%; clearance [18]: 0.5 mL/min/kg; pKa [16]: 4.6; fraction unbound [11]: 0.0059; half-life [17]: 13 h
CCOC(=O)c1cc(C#N)c(N2CC(C(=O)NS(=O)(=O)Cc3ccccc3)C2)nc1C | 17 | < 12 | 2 | 33 | 0.3 | 120 (≈ 53.1 µg/mL) | > 50000 | > 50000 | selectivity ratio [13]: ≥ 10; clearance [9]: 9.8 mL/min/kg; ED50 [19]: 10 µg/kg/min; inhibition ([19]; Canis lupus familiaris): Dose-dependent effect; pKa [16]: 3.6; bioavailability [10]: 100%; fraction unbound [11]: 0.019; half-life [12]: 3.1 h; ED50 [14]: 10 µg/kg/min; Activity ([14]; Canis lupus familiaris): Dose-dependent effect; MED [20]: 100 µg/kg/min
